{"data": "Results gathered from unrelated publications", "target": "Mu-type opioid receptor (Oprm1, Rattus norvegicus, UniProt P33535)", "note": "Protocols differ between the studies behind these lines."}
{"Compound": "Oc1cccc([C@@]23CCC[C@@H]([C@@H]2O)N(CC=Cc2ccccc2)CC3)c1", "assay": "ligand displacement, radioligand", "Ki [nM]": 25}
{"Compound": "CCc1cccc(C)c1C[C@H](NC(=O)[C@@H](CCCNC(=N)N)NC(=O)[C@@H](N)Cc1c(C)cc(O)cc1C)C(=O)N[C@@H](CCCCN)C(N)=O", "assay": "ligand displacement, radioligand", "conditions": "cell membranes", "Ki [nM]": 0.0958}
{"Compound": "Cc1cc(O)cc(C)c1C[C@H](N)C(=O)N1CCc2ccc(Cc3ccc([N+](=O)[O-])cc3)cc2C1", "assay": "ligand displacement, radioligand", "conditions": "cell membranes", "Ki [nM]": 2.6}
{"Compound": "C[C@@H](NC(=O)[C@@H](N)Cc1ccc(O)cc1)C(=O)NCC(=O)N[C@H](CC(=O)NNC(=O)C[C@H](Cc1ccccc1)NC(=O)CNC(=O)[C@@H](C)NC(=O)[C@@H](N)Cc1ccc(O)cc1)Cc1ccccc1", "assay": "ligand displacement, radioligand", "Ki [nM]": 1.1}
{"Compound": "Cc1ccccc1Cc1ccc2c(c1)CN(C(=O)[C@@H](N)Cc1c(C)cc(O)cc1C)CC2", "assay": "ligand displacement, radioligand", "conditions": "cell membranes", "Ki [nM]": 2.5}
{"Compound": "Cc1cc(O)cc(C)c1C[C@H](C)C(=O)N[C@@H]1C/C=C\\CC[C@@H](C(N)=O)NC(=O)[C@H](Cc2ccccc2)NC(=O)[C@H](Cc2ccccc2)NC1=O", "assay": "ligand displacement, radioligand", "conditions": "cell membranes", "Ki [nM]": 7.44}
{"Compound": "Cc1cc(O)cc(C)c1C[C@H](N)C(=O)N1Cc2ccccc2CC1C(=O)NCC(=O)NC(Cc1ccc(Cl)cc1)C(=O)N(C)CCC[C@@]1(c2ccc(F)cc2)OCc2cc(C#N)ccc21 (stereo in doubt)", "assay": "cell-free assay", "Ki [nM]": 35}
{"Compound": "Cc1cc(O)cc(C)c1C[C@H](C)C(=O)N[C@@H]1CCCCC[C@@H](C(N)=O)NC(=O)[C@H](Cc2ccccc2)NC(=O)[C@H](Cc2ccccc2)NC1=O", "assay": "ligand displacement, radioligand", "conditions": "cell membranes", "Ki [nM]": 18.3}
{"Compound": "N=C(N)NCCC[C@@H]1NC(=O)[C@H](Cc2ccc(O)cc2)NC(=O)[C@@H](CCCCN)NC(=O)[C@@H](Cc2ccccc2)NC1=O", "assay": "ligand displacement, radioligand", "conditions": "cell membranes", "Ki [nM]": 171}
{"Compound": "C[C@@H](NC(=O)[C@@H](N)Cc1ccc(O)cc1)C(=O)NCC(=O)N[C@@H](Cc1ccc(Cl)cc1)C(=O)N(C)CCC[C@@]1(c2ccc(F)cc2)OCc2cc(C#N)ccc21", "assay": "cell-free assay", "Ki [nM]": 7}
{"Compound": "Cc1cc(O)cc(C)c1C[C@H](N)C(=O)N1CCc2ccc(Cc3cccc([N+](=O)[O-])c3)cc2C1", "assay": "ligand displacement, radioligand", "conditions": "cell membranes", "Ki [nM]": 3.1}
{"Compound": "Cc1cc(O)cc(C)c1C[C@H](N)C(=O)N[C@H](C)C(=O)NCC(=O)N[C@@H](Cc1ccc(Cl)cc1)C(=O)N(C)CCC[C@@]1(c2ccc(F)cc2)OCc2cc(C#N)ccc21", "assay": "cell-free assay", "Ki [nM]": 12}
{"Compound": "Cc1cc(O)cc(C)c1C[C@H](N)C(=O)N[C@H](CCCNC(=N)N)C(=O)N[C@@H](Cc1c[nH]c2ccccc12)C(=O)N[C@@H](CCCCN)C(N)=O", "assay": "ligand displacement, radioligand", "conditions": "cell membranes", "Ki [nM]": 0.0991}
{"Compound": "Cc1cc(O)cc(C)c1C[C@H](N)C(=O)N1CCc2ccc(Cc3ccccc3N)cc2C1", "assay": "ligand displacement, radioligand", "conditions": "cell membranes", "Ki [nM]": 2.1}
